From ChEMBL document CHEMBL5724801, “EUbOPEN Chemogenomics Library - Multiplex” (2024)
Several values for one entry are separate records, joined by “and”; a condition that tells them apart may be missing. Equal entries are not always repeated.

Test system: HEK-293T
Test: Multiplex assay against HEK293T
Assay type: toxicity, cell-based
Settings: human
Procedure, shortened: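 Phenotypes for tubulin, mitochondrial mass and membrane permeability are expressed as per cents of healthy-nucleus cells. Cells were stained live at seeding with Hoechst33342, BioTracker Green Microtubule Cytoskeleton Dye, MitoTracker Red and Annexin V Alexa Fluor 680, then imaged after compound addition on a CQ1 microscope at 37°C and 5% CO2. Machine-learning gating in CellPathfinder separated Hoechst high-intensity objects from normal cells, divided normal cells by nuclear state (healthy, pyknosed, fragmented) and divided pyknosed cells into mitotic or apoptotic.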

[1] = 12 h, 1 µM, compound concentration 1 uM
[2] = 12 h, 10 µM, compound concentration 10 uM
[3] = 24 h, 1 µM, compound concentration 1 uM
[4] = 24 h, 10 µM, compound concentration 10 uM
[5] = 48 h, 1 µM, compound concentration 1 uM
[6] = 48 h, 10 µM, compound concentration 10 uM

Compound: CC(C)CC(=O)Nc1cncc(-c2ccc3[nH]nc(-c4nc5c(-c6cccc(F)c6)cncc5[nH]4)c3c2)c1 [LORECIVIVINT]
- Population Apoptotic (%) [1]: 14.17% and 27.84%
- Population Fragmented Nuclei (%) [1]: 5.95% and 3.7%
- Population Hoechst High Intensity Objects (%) [1]: 0%
- Population Membrane Permeable-Phenotype (%) [1]: 0% and 14.29%
- Population Mitochondria Different-Phenotype (%) [1]: 48.15% and 42.86%
- Population Mitotic Cells (%) [1]: 85.83% and 72.16%
- Population Normal (%) [1]: 100%
- Population Pyknosed Nuclei (%) [1]: 64.86% and 89.81%
- Population Tubulin-Different-Phenotype (%) [1]: 64.81% and 57.14%
- Total Cell Count [1]: 185 and 108
- Population Apoptotic (%) [2]: 42.93% and 42.98%
- Population Fragmented Nuclei (%) [2]: 3.44% and 7.88%
- Population Healthy Nuclei (%) [2]: 23.66% and 18.79%
- Population Hoechst High Intensity Objects (%) [2]: 0%
- Population Membrane Permeable-Phenotype (%) [2]: 3.23%
- Population Mitochondria Different-Phenotype (%) [2]: 19.35% and 6.45%
- Population Mitotic Cells (%) [2]: 57.07% and 57.02%
- Population Normal (%) [2]: 100%
- Population Pyknosed Nuclei (%) [2]: 72.9% and 73.33%
- Total Cell Count [2]: 262 and 165
- Population Apoptotic (%) [3]: 54.44% and 66.67%
- Population Fragmented Nuclei (%) [3]: 8.33% and 5.61%
- Population Hoechst High Intensity Objects (%) [3]: 0.64% and 0%
- Population Membrane Permeable-Phenotype (%) [3]: 0%
- Population Mitochondria Different-Phenotype (%) [3]: 83.02% and 75%
- Population Mitotic Cells (%) [3]: 45.56% and 33.33%
- Population Normal (%) [3]: 99.36% and 100%
- Population Pyknosed Nuclei (%) [3]: 57.69% and 86.92%
- Population Tubulin-Different-Phenotype (%) [3]: 94.34% and 50%
- Total Cell Count [3]: 157 and 107
- Population Apoptotic (%) [4]: 59.46% and 44.57%
- Population Fragmented Nuclei (%) [4]: 4.4% and 5.7%
- Population Healthy Nuclei (%) [4]: 25.79% and 17.54%
- Population Hoechst High Intensity Objects (%) [4]: 0.93% and 0%
- Population Membrane Permeable-Phenotype (%) [4]: 3.66% and 10%
- Population Mitotic Cells (%) [4]: 40.54% and 55.43%
- Population Normal (%) [4]: 99.07% and 100%
- Population Pyknosed Nuclei (%) [4]: 69.81% and 76.75%
- Population Tubulin-Different-Phenotype (%) [4]: 34.15% and 12.5%
- Total Cell Count [4]: 321 and 228
- Population Apoptotic (%) [5]: 79.78% and 84.11%
- Population Fragmented Nuclei (%) [5]: 10.98% and 4.07%
- Population Hoechst High Intensity Objects (%) [5]: 1.2% and 0%
- Population Mitochondria Different-Phenotype (%) [5]: 82.46% and 45.45%
- Population Mitotic Cells (%) [5]: 20.22% and 15.89%
- Population Normal (%) [5]: 98.8% and 100%
- Population Pyknosed Nuclei (%) [5]: 54.27% and 86.99%
- Population Tubulin-Different-Phenotype (%) [5]: 73.68% and 63.64%
- Total Cell Count [5]: 166 and 123
- Population Apoptotic (%) [6]: 54.1% and 55.85%
- Population Fragmented Nuclei (%) [6]: 3.22% and 5.44%
- Population Healthy Nuclei (%) [6]: 24.93% and 15.9%
- Population Hoechst High Intensity Objects (%) [6]: 0.27% and 0.42%
- Population Membrane Permeable-Phenotype (%) [6]: 2.15% and 5.26%
- Population Mitochondria Different-Phenotype (%) [6]: 30.11% and 18.42%
- Population Mitotic Cells (%) [6]: 45.9% and 44.15%
- Population Normal (%) [6]: 99.73% and 99.58%
- Population Pyknosed Nuclei (%) [6]: 71.85% and 78.66%
- Population Tubulin-Different-Phenotype (%) [6]: 15.05% and 18.42%
- Total Cell Count [6]: 374 and 240

Compound: CCNC1(C(N)=O)CCN(c2ncnc3c2nc(-c2ccccc2Cl)n3-c2ccc(Cl)cc2)CC1 [OTENABANT]
- Population Apoptotic (%) [1]: 51% and 58%
- Population Fragmented Nuclei (%) [1]: 8%
- Population Healthy Nuclei (%) [1]: 80% and 76%
- Population Hoechst High Intensity Objects (%) [1]: 10% and 6%
- Population Membrane Permeable-Phenotype (%) [1]: 0%
- Population Mitochondria Different-Phenotype (%) [1]: 48% and 66%
- Population Mitotic Cells (%) [1]: 48% and 41%
- Population Normal (%) [1]: 89% and 93%
- Population Pyknosed Nuclei (%) [1]: 10% and 15%
- Population Tubulin-Different-Phenotype (%) [1]: 52% and 44%
- Total Cell Count [1]: 401 and 333
- Population Apoptotic (%) [2]: 46% and 63%
- Population Fragmented Nuclei (%) [2]: 3% and 4%
- Population Healthy Nuclei (%) [2]: 74% and 67%
- Population Hoechst High Intensity Objects (%) [2]: 16% and 9%
- Population Membrane Permeable-Phenotype (%) [2]: 0%
- Population Mitochondria Different-Phenotype (%) [2]: 82% and 96%
- Population Mitotic Cells (%) [2]: 53% and 36%
- Population Normal (%) [2]: 83% and 90%
- Population Pyknosed Nuclei (%) [2]: 22% and 27%
- Population Tubulin-Different-Phenotype (%) [2]: 50% and 43%
- Total Cell Count [2]: 381 and 251
- Population Apoptotic (%) [3]: 49% and 40%
- Population Fragmented Nuclei (%) [3]: 8% and 12%
- Population Healthy Nuclei (%) [3]: 80% and 75%
- Population Hoechst High Intensity Objects (%) [3]: 5%
- Population Membrane Permeable-Phenotype (%) [3]: 0%
- Population Mitochondria Different-Phenotype (%) [3]: 43% and 47%
- Population Mitotic Cells (%) [3]: 50% and 59%
- Population Normal (%) [3]: 94%
- Population Pyknosed Nuclei (%) [3]: 11%
- Population Tubulin-Different-Phenotype (%) [3]: 44% and 41%
- Total Cell Count [3]: 474 and 442
- Population Apoptotic (%) [4]: 40% and 64%
- Population Fragmented Nuclei (%) [4]: 8% and 6%
- Population Healthy Nuclei (%) [4]: 71% and 77%
- Population Hoechst High Intensity Objects (%) [4]: 17% and 13%
- Population Membrane Permeable-Phenotype (%) [4]: 1% and 0%
- Population Mitochondria Different-Phenotype (%) [4]: 79% and 95%
- Population Mitotic Cells (%) [4]: 59% and 35%
- Population Normal (%) [4]: 82% and 86%
- Population Pyknosed Nuclei (%) [4]: 19% and 15%
- Population Tubulin-Different-Phenotype (%) [4]: 56% and 53%
- Total Cell Count [4]: 452 and 283
- Population Apoptotic (%) [5]: 34% and 32%
- Population Fragmented Nuclei (%) [5]: 12% and 8%
- Population Healthy Nuclei (%) [5]: 78% and 82%
- Population Hoechst High Intensity Objects (%) [5]: 4%
- Population Membrane Permeable-Phenotype (%) [5]: 1% and 0%
- Population Mitochondria Different-Phenotype (%) [5]: 29% and 30%
- Population Mitotic Cells (%) [5]: 65% and 68%
- Population Normal (%) [5]: 95%
- Population Pyknosed Nuclei (%) [5]: 9% and 8%
- Population Tubulin-Different-Phenotype (%) [5]: 30%
- Total Cell Count [5]: 766 and 604
- Population Apoptotic (%) [6]: 52% and 70%
- Population Fragmented Nuclei (%) [6]: 13% and 10%
- Population Healthy Nuclei (%) [6]: 71% and 77%
- Population Hoechst High Intensity Objects (%) [6]: 16% and 14%
- Population Membrane Permeable-Phenotype (%) [6]: 2% and 0%
- Population Mitochondria Different-Phenotype (%) [6]: 78% and 89%
- Population Mitotic Cells (%) [6]: 47% and 29%
- Population Normal (%) [6]: 83% and 85%
- Population Pyknosed Nuclei (%) [6]: 15% and 12%
- Population Tubulin-Different-Phenotype (%) [6]: 66% and 57%
- Total Cell Count [6]: 560 and 325
